Values after ≈ are worked out from the molar mass of the structure shown.
Key:
Cytomegalovirus [1] = assay: Antiviral activity against Cytomegalovirus Davies in human embryonic lung cells; assay type: functional, organism-based; details: Human betaherpesvirus 5, Davies
Procedure, shortened: (§1)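 HEL cell monolayers infected at 20 PFU per well, adsorbed 2 h at 37 °C. Medium with serial compound dilutions then added. Giemsa stain on day 7 and plaques counted under the microscope. IC50 is the concentration giving 50% inhibition of virus-induced plaque formation. Minimum cytotoxic concentration scored on day 7 as the lowest concentration causing visible change to the confluent cells.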

HEL = assay: Cytotoxicity against human embryonic lung cells; assay type: functional
Procedure, shortened: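 Two HEL cell toxicity read-outs. Cell growth (CC50): growing HEL cells in 96-well plates were given serial compound concentrations for 3 days, then trypsinized and counted with a Coulter counter; CC50 is the concentration cutting cell growth by 50%. Morphology (MCC): on confluent monolayers during the antiviral assay, this is the lowest concentration with microscopically visible toxicity at day 7.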

Cytomegalovirus [2] = assay: Antiviral activity against Cytomegalovirus AD-169 in human embryonic lung cells; assay type: functional, organism-based; details: Human betaherpesvirus 5, AD-169, lung; procedure, shortened: as §1

C=CCO[C@@H]1[C@@H](OCC=C)[C@H](Cc2ccccc2)O[C@@H]2CO[C@@H](c3ccccc3)O[C@@H]12
IC50 (Cytomegalovirus [1]): 1 µg/mL (≈ 2.37 µM) | CC50 (HEL): > 50 µg/mL | MCC (HEL): 20 µg/mL | IC50 (Cytomegalovirus [2]): 1.2 µg/mL (≈ 2.84 µM)

CO[C@@H]1[C@@H](OC)[C@H](c2ccccc2)O[C@@H]2CO[C@@H](C3CCCCC3)O[C@@H]12
IC50 (Cytomegalovirus [1]): 3.5 µg/mL (≈ 9.66 µM) | CC50 (HEL): 28 µg/mL (≈ 77.2 µM) | MCC (HEL): 20 µg/mL | IC50 (Cytomegalovirus [2]): 3.2 µg/mL (≈ 8.83 µM)

C#CCO[C@@H]1[C@@H](OCC#C)[C@H](Cc2ccccc2)O[C@@H]2CO[C@@H](c3ccccc3)O[C@@H]12
IC50 (Cytomegalovirus [1]): 0.5 µg/mL (≈ 1.19 µM) | MCC (HEL): 40 µg/mL | IC50 (Cytomegalovirus [2]): 0.5 µg/mL (≈ 1.19 µM)

CO[C@H]1[C@@H]2O[C@H](c3ccccc3)OC[C@H]2O[C@@H](c2ccccc2)[C@H]1OC
IC50 (Cytomegalovirus [1]): > 50 µg/mL | MCC (HEL): 400 µg/mL | IC50 (Cytomegalovirus [2]): > 50 µg/mL

CO[C@@H]1[C@@H](OC)[C@H](c2ccccc2)O[C@@H]2CO[C@@H](c3ccc(-c4ccccc4)cc3)O[C@@H]12
IC50 (Cytomegalovirus [1]): 0.6 µg/mL (≈ 1.39 µM) | CC50 (HEL): > 50 µg/mL | MCC (HEL): ≥ 16 µg/mL | IC50 (Cytomegalovirus [2]): 0.8 µg/mL (≈ 1.85 µM)

O=[N+]([O-])c1ccc([C@@H]2OC[C@H]3O[C@@H](c4ccccc4)[C@H](O)[C@@H](O)[C@@H]3O2)cc1
IC50 (Cytomegalovirus [1]): 9.3 µg/mL (≈ 24.9 µM) | CC50 (HEL): > 50 µg/mL | MCC (HEL): 50 µg/mL | IC50 (Cytomegalovirus [2]): 10 µg/mL (≈ 26.8 µM)

CO[C@@H]1[C@@H](OC)[C@H](c2ccccc2)O[C@@H]2CO[C@@H](c3ccc(Cl)cc3)O[C@@H]12
IC50 (Cytomegalovirus [1]): 4 µg/mL (≈ 10.2 µM) | CC50 (HEL): > 50 µg/mL | MCC (HEL): ≥ 100 µg/mL | IC50 (Cytomegalovirus [2]): 5 µg/mL (≈ 12.8 µM)

CCCCCO[C@@H]1[C@@H](OCCCCC)[C@H](c2ccccc2)O[C@@H]2CO[C@@H](c3ccccc3)O[C@@H]12
IC50 (Cytomegalovirus [1]): 2.4 µg/mL (≈ 5.12 µM) | CC50 (HEL): 182 µg/mL (≈ 388 µM) | MCC (HEL): 16 µg/mL | IC50 (Cytomegalovirus [2]): > 3.2 µg/mL

CO[C@@H]1[C@@H](OC)[C@H](c2ccccc2)O[C@@H]2CO[C@@H](c3cccc(Cl)c3)O[C@@H]12
IC50 (Cytomegalovirus [1]): 3.2 µg/mL (≈ 8.19 µM) | MCC (HEL): ≥ 40 µg/mL | IC50 (Cytomegalovirus [2]): 5 µg/mL (≈ 12.8 µM)

CO[C@@H]1[C@@H](OC)[C@H](Cc2ccccc2)O[C@@H]2CO[C@@H](c3ccccc3)O[C@@H]12
IC50 (Cytomegalovirus [1]): 5 µg/mL (≈ 13.5 µM) | CC50 (HEL): > 50 µg/mL | MCC (HEL): 20 µg/mL | IC50 (Cytomegalovirus [2]): 20 µg/mL (≈ 54 µM)

O[C@@H]1[C@@H](O)[C@H](c2ccccc2)O[C@@H]2CO[C@@H](c3ccc(Cl)cc3)O[C@@H]12
IC50 (Cytomegalovirus [1]): 10 µg/mL (≈ 27.6 µM) | CC50 (HEL): > 50 µg/mL | MCC (HEL): ≥ 100 µg/mL | IC50 (Cytomegalovirus [2]): 14 µg/mL (≈ 38.6 µM)

CO[C@@H]1[C@@H](OC)[C@H](c2ccccc2)O[C@@H]2CO[C@@H](c3ccc4ccccc4c3)O[C@@H]12
IC50 (Cytomegalovirus [1]): 0.8 µg/mL (≈ 1.97 µM) | CC50 (HEL): > 50 µg/mL | MCC (HEL): ≥ 16 µg/mL | IC50 (Cytomegalovirus [2]): 0.47 µg/mL (≈ 1.16 µM)

C=CC[C@@H]1O[C@@H]2CO[C@@H](c3ccccc3)O[C@H]2[C@H](OC)[C@H]1OC
IC50 (Cytomegalovirus [1]): > 50 µg/mL | IC50 (Cytomegalovirus [2]): > 50 µg/mL

O[C@@H]1[C@@H](O)[C@H](c2ccccc2)O[C@@H]2CO[C@@H](c3ccc(C(F)(F)F)cc3)O[C@@H]12
IC50 (Cytomegalovirus [1]): 1.6 µg/mL (≈ 4.04 µM) | CC50 (HEL): 35 µg/mL (≈ 88.3 µM) | MCC (HEL): 400 µg/mL | IC50 (Cytomegalovirus [2]): 1.6 µg/mL (≈ 4.04 µM)

CCO[C@@H]1[C@@H](OCC)[C@H](Cc2ccccc2)O[C@@H]2CO[C@@H](c3ccccc3)O[C@@H]12
IC50 (Cytomegalovirus [1]): 3 µg/mL (≈ 7.53 µM) | CC50 (HEL): > 50 µg/mL | MCC (HEL): > 120 µg/mL | IC50 (Cytomegalovirus [2]): 2.6 µg/mL (≈ 6.52 µM)

CO[C@H]1[C@H]2O[C@H](c3ccccc3)OC[C@H]2O[C@@H](c2ccccc2)[C@@H]1OC
IC50 (Cytomegalovirus [1]): > 50 µg/mL | MCC (HEL): > 400 µg/mL | IC50 (Cytomegalovirus [2]): > 50 µg/mL

C#CCO[C@@H]1[C@@H](OCC#C)[C@H](c2ccccc2)O[C@@H]2CO[C@@H](c3ccccc3)O[C@@H]12
IC50 (Cytomegalovirus [1]): 3 µg/mL (≈ 7.42 µM) | MCC (HEL): 40 µg/mL | IC50 (Cytomegalovirus [2]): 5 µg/mL (≈ 12.4 µM)

CO[C@@H]1[C@@H](OC)[C@H](c2ccccc2)O[C@@H]2CO[C@@H](c3ccccc3)O[C@@H]12
IC50 (Cytomegalovirus [1]): 2.4 µg/mL (≈ 6.73 µM) | IC50 (Cytomegalovirus [2]): 2 µg/mL (≈ 5.61 µM)

CC(C)CO[C@@H]1[C@@H](OCC(C)C)[C@@H](c2ccccc2)O[C@@H]2CO[C@@H](c3ccccc3)O[C@@H]12
IC50 (Cytomegalovirus [1]): 3.2 µg/mL (≈ 7.26 µM) | MCC (HEL): 40 µg/mL | IC50 (Cytomegalovirus [2]): 2.6 µg/mL (≈ 5.9 µM)

CO[C@@H]1[C@@H](OC)[C@H](c2ccccc2)O[C@@H]2CO[C@@H](c3ccc(C(F)(F)F)cc3)O[C@@H]12
IC50 (Cytomegalovirus [1]): 3.1 µg/mL (≈ 7.3 µM) | CC50 (HEL): > 50 µg/mL | MCC (HEL): ≥ 16 µg/mL | IC50 (Cytomegalovirus [2]): 1.5 µg/mL (≈ 3.53 µM)

O[C@@H]1[C@@H](O)[C@H](c2ccccc2)O[C@@H]2CO[C@@H](c3ccc4ccccc4c3)O[C@@H]12
IC50 (Cytomegalovirus [1]): 1.8 µg/mL (≈ 4.76 µM) | CC50 (HEL): 21 µg/mL (≈ 55.5 µM) | MCC (HEL): ≥ 400 µg/mL | IC50 (Cytomegalovirus [2]): 1.3 µg/mL (≈ 3.44 µM)

From ChEMBL document CHEMBL1139658, “Synthesis and screening of bicyclic carbohydrate-based compounds: a novel type of antivirals” (Bioorg Med Chem Lett, 2006)
